Here are results for two molecules from ChEMBL document CHEMBL5380787, “Optimized M24B Aminopeptidase Inhibitors for CARD8 Inflammasome Activation” (J Med Chem, 2023).

Calls of active or inactive are those of the source. No cut-off for these calls is given here.

Data set [1] relates to MV4-11. The data set can be described thus: Cytotoxicity against CASP1 knockout human MV4-11 cells assessed as reduction in cell viability at 0.015 to 100 uM incubated for 24 hrs by celltiter-glo assay. In kind it is functional. As to conditions: dose 0.015-100 µM. Put shortly:
(§1)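 MV4;11 cells (WT or CASP1−/−), grown in RPMI 1640 with 10% FBS at 37 °C, 5% CO2, plated 2000 cells/well, dosed by pintool across 100 μM to 15.2 nM in three-fold steps for 24 h. Viability by CellTiter-Glo luminescence after 2 min shaking and 10 min at 25 °C. IC50 as mean ± SEM of three biological replicates.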
(In general: In ATP-based viability assays light output follows the ATP content of the culture.)

The subject of data set [2] is THP-1. The data set is described as follows: Induction of pyroptosis in DPP8/9 knockout human THP-1 cells assessed as GSDMD clevage at 20 uM incubated for 24 hrs by immunoblot analysis. The class given is functional, cell-based. In short, it runs like this:
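Cells (MV4;11, OCI-AML2 or THP-1; WT or the knockout named) plated at 5 × 10^5 cells/well and exposed to 20 μM compound for 24 h. LDH in the supernatant was measured relative to a Triton X-100 lysis control. For immunoblots, cells were washed in PBS, sonicated, protein-normalized, run on SDS-PAGE and probed for GSDMD cleavage. n = 3.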
A general note: Immunoblotting shows a protein as a band on a membrane.

Data set [3] deals with MV4-11. The data set is described as follows: Cytotoxicity against human MV4-11 cells assessed as reduction in cell viability at 0.015 to 100 uM incubated for 24 hrs by celltiter-glo assay. The class given is functional. As to conditions: dose 0.015-100 µM. In short, it runs like this: as §1
A short description of data set [4]: Stability of the compound in human MV4-11 cells assessed as de-esterification by measuring parent compound remaining measured after 24 hrs by LC-MS analysis. In kind it is ADME, cell-based. The conditions noted are these: read-out: Stability. In short, it runs like this:
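Compound was incubated in conditioned medium from MV4;11 cells for 24 h at 37 °C, and LC/MS then measured intact ester remaining and the de-esterified free acid. n = 3, mean ± SEM.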

The nature of data set [5]: Drug metabolism in human MV4-11 cell culture supernatant assessed as (S)-1-((2S,3R)-3-amino-2-hydroxy-5-methylhexanoyl)pyrrolidine-2-carboxylic acid formation measured within 30 mins by LC-MS analysis. In kind it is ADME, cell-based. The conditions noted are these: mv4-11, 0.5 h.
The test system of data set [6] is OCI-AML2. The data set is described as follows: Induction of cell death in human OCI-AML2 cells assessed as increase in PI uptake at 6.25 uM incubated for 6 hrs by PI staining based fluorescence analysis. In kind it is functional. Put shortly:
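PI flux assay. 2 × 10^4 MV4;11 (WT, CARD8−/− or CASP1−/−) or OCI-AML2 cells in RPMI were given compound at 6.25 μM plus PI at 10 μM final. Fluorescence (Ex/Em 535/617 nm) was read every 5 min at 37 °C for 6 h, baseline-corrected to DMSO and normalized to the maximum response. n = 3.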

Data set [7] can be described thus: Drug metabolism of the compound in human MV4-11 cells assessed as de-esterified metabolite formation by LC-MS analysis. The class given is ADME, cell-based.
Data set [8] can be described thus: Stability in human MV4-11 cells assessed as retention time of parent compound incubated for 24 hrs by LC/MS analysis. The class given is ADME, cell-based. As to conditions: mv4-11, 24 h. Put shortly: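 Compound was held in MV4;11 conditioned medium for 24 h at 37 °C, then LC/MS was run, recording the retention times of the parent ester and its free acid.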

For the molecule `COC(=O)[C@@H]1CCCN1C(=O)[C@@H](O)[C@H](N)CC(C)C`, the Activity in data set [1] is given as 95%; in data set [3], 28%. Also, the result in data set [2] was inactive. Moreover, the remaining at 24 h in data set [4] came to 50%. Further, in data set [5], the Drug metabolism result is “Metabolite_Detected”.
In the case of `COC(=O)[C@H](CC(C)C)NC(=O)[C@@H]1CCCN1C(=O)[C@@H](O)[C@H](N)CC(C)C`, the outcome in data set [6] was Active. Also, in data set [7], the Drug metabolism result was “Metabolite_Detected”. Also, in data set [2], the outcome was inactive. In addition, the Retention_time in data set [8] came out at 2.82 min.
